Common to all, as to type: cell-based
Assay [1] has as its target T1, Glycine receptor subunit alpha-1 (Homo sapiens, UniProt P23415).
T1 sequence (P23415 whole entry): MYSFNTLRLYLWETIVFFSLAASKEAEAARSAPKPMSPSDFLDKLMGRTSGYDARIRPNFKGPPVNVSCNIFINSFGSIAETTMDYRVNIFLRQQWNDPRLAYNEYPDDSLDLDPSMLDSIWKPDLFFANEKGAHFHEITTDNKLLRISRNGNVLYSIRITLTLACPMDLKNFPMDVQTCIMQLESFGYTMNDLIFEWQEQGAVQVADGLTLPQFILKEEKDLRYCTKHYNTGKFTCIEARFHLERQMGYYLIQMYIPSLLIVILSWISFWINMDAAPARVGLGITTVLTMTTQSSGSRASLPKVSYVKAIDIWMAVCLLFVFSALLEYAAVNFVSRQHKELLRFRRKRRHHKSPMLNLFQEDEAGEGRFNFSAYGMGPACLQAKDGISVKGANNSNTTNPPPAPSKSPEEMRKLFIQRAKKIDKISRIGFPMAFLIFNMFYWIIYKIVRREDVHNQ
As to the kind of experiment: Activity at human alpha1GlyR expressed in HEK293 cells assessed as inhibition of 3000 uM glycine-induced current by whole-cell patch clamp experiment. An outline of the steps:
(§1)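 α1 GlyR-HEK293 cells, whole-cell patch clamp. Antagonist co-applied with 30 or 3000 µM glycine by gravity perfusion. Peak current normalised to that glycine concentration alone and fitted to Hill equation for IC50 and slope. Mean with 95% CI, 5 cells per glycine concentration.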
In general terms: In patch-clamp work, channel activity is measured electrically.

Assay [2] has as its target T1, Glycine receptor subunit alpha-1. As to the kind of experiment: Activity at human alpha-1GlyR expressed in HEK293 cells assessed as inhibition of 30 uM glycine-induced current by whole-cell patch clamp experiment. The gist of the method: as §1
For assay [3] the target is unchanged. Kind of assay: Activity at human alpha-1-beta-GlyR expressed in HEK293 cells by FMP assay. The gist of the method:
(§2)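 Stable HEK293 lines (α1: G418; α1β: G418 + hygromycin B; α2: hygromycin B) plated on poly-D-lysine 16-24 h. Loaded with FMP dye in HBSS/20 mM HEPES pH 7.4, antagonist present, 30 min at 37 °C. Fluorescence ex 530/em 560 nm read up to 1 min after glycine: 200 µM (α1, α1β) or 500 µM (α2). Duplicates, ≥3 experiments; IC50 from maximal responses.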

The target is the same in assay [4]. Kind of assay: Activity at human alpha-1GlyR expressed in HEK293 cells assessed as inhibition of 300 uM glycine-induced current by whole-cell patch clamp experiment.
Assay [5] has the same target. As to the kind of experiment: Activity at human alpha-1GlyR expressed in HEK293 cells by FMP assay. An outline of the steps:
as §2

Assay [6] addresses T2, Glycine receptor subunit alpha-2 (Homo sapiens, UniProt P23416).
T2 sequence (P23416 whole entry): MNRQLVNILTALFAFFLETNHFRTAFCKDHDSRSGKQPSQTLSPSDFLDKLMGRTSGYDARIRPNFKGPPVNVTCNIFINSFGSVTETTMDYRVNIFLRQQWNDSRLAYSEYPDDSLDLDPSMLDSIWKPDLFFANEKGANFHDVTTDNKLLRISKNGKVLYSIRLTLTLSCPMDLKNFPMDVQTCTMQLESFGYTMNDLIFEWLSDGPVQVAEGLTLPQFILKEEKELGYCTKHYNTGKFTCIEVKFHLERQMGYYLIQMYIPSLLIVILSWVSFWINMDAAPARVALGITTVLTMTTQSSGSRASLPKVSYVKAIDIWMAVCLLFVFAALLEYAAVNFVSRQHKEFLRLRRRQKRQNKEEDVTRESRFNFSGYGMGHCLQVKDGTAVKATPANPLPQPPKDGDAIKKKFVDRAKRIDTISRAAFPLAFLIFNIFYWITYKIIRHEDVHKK
Kind of assay: Activity at human alpha-2GlyR expressed in HEK293 cells by FMP assay. The gist of the method:
as §2

The term IC50 denotes the midpoint of a concentration-inhibition curve. In the case of `C[C@@H]1C(=O)O[C@H]2[C@H](O)[C@]34[C@@H]5OC(=O)[C@]3(O[C@@H]3OC(=O)[C@H](O)[C@@]34[C@H](C(C)(C)C)[C@H]5O)[C@@]12O` [GINKGOLIDE C], the half-maximal inhibitory concentration (IC50) is 5.9 µM in assay [1]; 2.4 µM in assay [2]; 2.4 µM in assay [3]; 1.7 µM in assay [4]; 4.7 µM in assay [5]; 8.2 µM in assay [6].
As for `C[C@@H]1C(=O)O[C@@H]2[C@H]1[C@@]13OC4OC(=O)[C@H](O)C45[C@H](C(C)(C)C)[C@@H](O)C(OC1=O)[C@]53[C@H]2O` (some centres undefined) [GINKGOLIDE M], the IC50 in assay [3] is 0.56 µM; in assay [4] it was 0.65 µM; in assay [5] it was 0.78 µM; in assay [6], 1.3 µM.
With `C[C@@H]1C(=O)O[C@H]2[C@H](O)[C@@]34[C@H]5C[C@@H](C(C)(C)C)[C@]36[C@@H](OC(=O)[C@@H]6O)O[C@@]4(C(=O)O5)[C@@]12O` [GINKOLIDE B], the IC50 was 2.1 µM in assay [3], 1.7 µM in assay [4], 2.9 µM in assay [5] and 3.7 µM in assay [6].

The values are drawn from ChEMBL document CHEMBL1142995, “Probing the pharmacophore of ginkgolides as glycine receptor antagonists” (J Med Chem, 2007).
